Rows were chosen to be rich in hits. Some 1.5% of all compounds tested hit in one or more screens of this group.
ABCB1 inh: blocks JC-1 efflux by human ABCB1 transporter | P08183 | CCRF-Adr cells, flow cytometry | inhibition, % at 6.6 µM | 190,000 compounds, 0.067% hits | AID 1326; in the data active = inhibition above about 40%;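 note: 0% = vehicle and 100% = reference inhibitor; higher value means more JC-1 retained so stronger ABCB1 efflux block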
PGE2 EP2 inh: blocks the human prostaglandin E2 receptor EP2; 260,000 compounds, 0.52% hits; C6 glioma cells expressing human EP2, cAMP TR-FRET; cells stimulated with saturating PGE2; AID 1422; inhibition, % at 25 µM; P43116;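 active = percent inhibition above 40 after rounding to a whole number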;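 note: rat C6 glioma host cells with rolipram phosphodiesterase inhibitor present; the protocol text gives 20 µM as final concentration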
RBBP9 inhibitor: inhibitors of human serine hydrolase RBBP9. O75884. AID 1515. inhibition, % at 7.94 µM. 220,000 compounds, 0.2% hits. recombinant RBBP9, FP-Rh probe fluorescence polarization;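 active = inhibition above the campaign mean of all tested compounds plus 3 SD, cut at about 14% in these data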;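 note: plate controls were DMSO wells with RBBP9 for no effect and wells lacking RBBP9 protein for full effect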
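system = RBBP9 protein | input = RBBP9 at 2.5 µM in dispensed solution, before mixing | measured by = fluorescence polarization (mP), excitation 525 nm, emission 598 nm | incubation = enzyme-compound preincubation 30 min, then probe labeling 45 min, 25 °C | buffer or medium = Tris-NaCl-Pluronic buffer, pH 8.0 | compound = single dose 7.94 µM | also added = FP-Rh probe, 375 nM dispensing solution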
EP2 mod: modulates human prostaglandin E2 receptor EP2 signaling. P43116. EP2-expressing cells, cAMP HTRF FRET, PGE2 co-stimulation. induction, % at 25 µM. 260,000 compounds, 0.83% hits. AID 940;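 active = compounds whose cAMP rise, as percent of the full-agonist control response, exceeds 60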;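 note: rat C6 glioma line stably carrying human EP2 under a CMV promoter; the protocol text gives 20 µM as final concentration; 100% = response of wells given 1 µM PGE2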
ABCG2 inh: blocks JC-1 efflux by human ABCG2 transporter. Q9UNQ0. IgMXP3 cells, flow cytometry. 190,000 compounds, 0.1% hits. inhibition, % at 6.6 µM;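 active = inhibition above 80%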;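 note: 0% = DMSO and 100% = nicardipine control wells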
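Test system: IgMXP3 cells (ABCG2) mixed with DDAO far-red-labelled CCRF-Adr cells (ABCB1). Reagent: JC-1 transporter substrate. Compound dosing: single test compound dose, 6.6 µM final. Times: 10 min compound exposure, 25 °C. Detection: flow cytometry of retained JC-1 fluorescence. Read-out basis: efflux inhibition in percent versus controls. Controls: nicardipine and DMSO wells.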
EP2 cAMP induct: human EP2 receptor cAMP induction, negative in counter-screens. shares compounds with EP2 mod. C6 glioma EP2 cells, cAMP HTRF induction; plus low (about EC15) PGE2 agonist. calls only at 20 µM (by protocol). 1,300 compounds, 47% hits;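 active = cAMP induction above 50% in the main assay while under 30% in all four parallel counter assays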;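 note: rat C6 glioma cells stably expressing human EP2 receptor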
Active calls of the source: *; i = inactive; / = not tested or not shown; + = active, no number.

SMILES	ABCB1 inh	PGE2 EP2 inh	RBBP9 inhibitor	EP2 mod	ABCG2 inh	EP2 cAMP induct
NCCc1c(-c2ccccc2)n(-c2ccccc2)c2ccccc12	0.6	2.7	-3.6	71.8*	0.6	+
COc1ccc(-n2c(COc3cccc4ccccc34)nnc2SCC#N)cc1	1.7	9.5	-5.8	7.2	6.0	i
CC(C)C(=O)NS(=O)(=O)c1ccc(NC(=O)c2ccco2)cc1	/	8.2	/	-3.5	/	/
COc1ccc(CCN(Cc2nc(-c3ccccc3)no2)Cc2nc(-c3ccccc3)no2)cc1OC	1.1	10.6	-0.3	50.2	5.2	i
Cc1ccc(-c2noc(CCC(=O)NCCc3ccccc3Cl)n2)cc1	1.0	11.5	-3.9	0.6	4.6	/
Cc1cc(C)n(CC(=O)NCCc2nc(-c3ccncc3)n[nH]2)n1	/	6.0	/	-9.6	/	/
O=C(CN1CCN(Cc2ccc3c(c2)OCO3)CC1)N1CCCC1	/	20.0	/	12.7	/	/
CCn1c(SCC(=O)NCc2ccccc2)nc2nc3c(cc2c1=O)CCCC3	3.1	6.3	1.2	-1.7	17.1	/
Cc1ccccc1NC(=O)/C(=C/c1ccccc1)c1ccccc1	0.5	13.0	-4.0	67.5*	2.2	+
COCCNc1c(-c2cc3ccc(OC)cc3[nH]c2=O)nc2ccc(C)cn12	/	12.1	/	-346.6	/	/
CCOP(=O)(c1ccccc1)c1nc(-c2ccccc2C)oc1N1CCCCC1 (configuration not stated)	0.6	5.4	0.7	69.9*	-1.7	+
COc1c(O)ccc(/C=C(\C#N)c2nc3ccccc3[nH]2)c1[N+](=O)[O-]	0.1	1.5	-7.5	78.6*	0.7	+
COc1ccc(S(=O)(=O)N(Cc2ccccc2)Cc2nc(-c3ccccc3)no2)cc1	2.1	8.5	-1.7	50.1	4.0	+
CCc1nc(N2CCC(C)CC2)c2oc3ccccc3c2n1	1.2	5.5	-2.8	70.0*	3.3	i
CCCn1cnc2sc(CC)cc2c1=O	0.2	8.1	-6.9	50.3	0.4	i
Cc1ccc(S(=O)(=O)n2c3ccc(F)cc3c3nc(C)sc32)cc1	2.0	4.7	-9.9	94.9*	1.5	+
COc1nc(-c2ccccc2)nnc1-c1ccccc1	0.7	5.3	-6.6	74.6*	2.1	i
CCOc1ccccc1Cn1c(=O)sc2ccccc21	-0.1	3.6	-4.2	83.0*	-0.4	+
CCOP(=O)(OCC)c1nc(-c2cccc3ccccc23)oc1N1CCCCC1	0.3	7.1	-2.1	68.7*	14.1	+
CC1CCN(c2nc3c(c(=O)[nH]2)CCN(Cc2ccc(C(C)C)cc2)C3)CC1	/	4.9	/	-13.5	/	/
Cc1ccc(C(=O)Nc2ccccc2C(=O)NCc2ccccc2)cc1	0.7	2.4	-9.6	67.4*	11.1	i
CN(C)Cc1ccccc1Sc1cccc2ccccc12	1.1	7.7	1.5	75.3*	3.7	+
S=c1[nH]nc(-c2ccco2)n1/N=C/c1ccc(Cl)cc1Cl	-0.6	3.7	-6.7	78.4*	-2.5	+
CCCn1c(=O)[nH]c(=O)c2c1nc(-c1ccccc1OC(F)F)n2CCOC	0.1	2.0	-4.3	84.4*	0.7	i
COC(=O)c1cn(Cc2cccc(C)c2)nn1	0.0	5.7	4.3	6.4	0.2	/
SMILES	ABCB1 inh	PGE2 EP2 inh	RBBP9 inhibitor	EP2 mod	ABCG2 inh	EP2 cAMP induct
Cc1ccc2[nH]c(=O)c(CN(Cc3cccs3)C(=O)Nc3ccc(Cl)cc3)cc2c1	/	12.9	/	-58.3	/	/
CO/N=C/C(=N\Nc1ccccc1)C(=O)c1ccccc1	0.2	2.0	-3.9	84.3*	3.3	+
CCn1cc(C(=O)N2CCN(Cc3cccc(OC)c3)C[C@@H]2C)cn1	/	/	/	-38.5	/	/
CSc1ccccc1NC(=O)C1CCN(S(=O)(=O)c2ccc(Cl)cc2)CC1	/	15.3	/	-133.7	/	/
Cc1cc(C)c2[nH]c(=O)c(CN(CC3CCCO3)C(=O)c3ccco3)cc2c1 (configuration not stated)	/	7.3	/	-44.3	/	/
C=CCN1C(=O)C(C(C)CC)NC1=S (configuration not stated)	0.1	7.7	-6.8	11.8	0.0	/
O=C(Nc1ccc(C(F)(F)F)cc1)N1C2CCC1CC(O)(c1cccnc1)C2 (configuration not stated)	/	18.3	/	-41.7	/	/
CCCCn1c(=O)c2ccccc2c2ccccc2c1=O	0.0	9.2	-2.4	82.4*	0.0	+
CCCCc1nc2sc3c(SCCN(C)C)ncnc3c2c2c1CCC2	/	17.7	-10.9	0.4	/	/
CCOc1ccccc1NC(=S)NCCNc1nc2c(C)cccc2cc1C#N	/	2.7	/	-52.0	/	/
O=C(c1ccc2c(c1)OCO2)N(Cc1cccs1)C1(C(=O)NC2CCCCC2)CCCCC1	8.3	4.4	-13.9	71.3*	22.7	i
Cc1ccc(NCc2ccccc2OCc2ccccc2F)cc1	0.3	9.4	6.7	76.4*	0.7	i
CCCn1c(-c2cccs2)nc2c1c(=O)[nH]c(=O)n2Cc1ccccc1	0.6	-0.1	-4.1	72.2*	6.3	+
COc1ccc(-n2nnnc2SCC(=O)N2c3ccccc3CCc3ccccc32)cc1OC	/	6.6	/	19.3	/	/
CCOc1ccc(C(c2nnnn2C(C)(C)C)N2CCN(CC)CC2)cc1 (configuration not stated)	/	12.1	/	16.4	/	/
O=C(Oc1ccc(C(=S)N2CCCCC2)cc1)c1ccccc1	0.0	6.7	2.4	-91.0	0.2	/
O=C(N/N=C/c1cccc(F)c1)NC1CCCCC1	0.5	4.6	-7.1	84.8*	4.1	+
CC(C)(C)C(=O)Nc1ccc(Cl)cc1-c1nc2ccccc2s1	/	10.5	/	28.4	/	/
Cc1cc(NC(=O)Cn2nnc3sc4c(c3c2=O)CCC(C(C)(C)C)C4)no1 (configuration not stated)	0.8	7.1	-3.5	50.8	9.5	i
Cc1cc(O)ccc1C1(c2ccc(O)cc2C)OC(=O)c2ccccc21	0.5	11.4	-7.0	67.0*	1.2	i
CC(C)NC(=O)CSc1nc(N)c(NC(=O)c2ccco2)c(=O)[nH]1	0.3	4.6	-0.9	29.3	0.9	/
CCc1ccc2[nH]c(=O)c(C(c3nnnn3C3CCCC3)N3CCN(C)CC3)cc2c1 (configuration not stated)	/	9.3	/	-11.9	/	/
COc1cccc(C(=O)N2CCN(Cc3ccccc3Cl)CC2)c1OC	/	9.6	/	-2.2	/	/
O=C(Nc1ccccc1N1CCOCC1)c1ccc2ccccc2n1	1.9	7.3	-4.3	69.6*	36.2	+
CC(C)(C)C(=O)Nc1nnc(-c2cccnc2)s1	/	5.5	/	-40.4	/	/
O=C(Nc1ccccc1Oc1ccccc1)c1cnccn1	0.4	3.8	-2.3	70.8*	1.9	+
COc1ccc(-c2csc(NC(=O)c3ccc4c(c3)OCO4)n2)cc1OC	/	12.5	/	-36.9	/	/
COc1ccc(-c2cc(C(=O)OCC(C)=O)c3cc(Br)ccc3n2)cc1	/	18.4	/	54.2	/	/
CCC1=NN(C(=O)C(=O)Nc2ccc(OC)cc2)C(O)(C(F)(F)F)C1 (configuration not stated)	0.7	3.3	-11.6	16.6	3.1	/

Screens deposited in PubChem by several laboratories.
